The text below walks through data of ChEMBL document CHEMBL1140737, “Discovery of novel agonists and antagonists of the free fatty acid receptor 1 (FFAR1) using virtual screening” (J Med Chem, 2008).

In test [1] the target is T1, Free fatty acid receptor 1 (Homo sapiens, UniProt O14842). The test can be described thus: Agonist activity at FFAR1 expressed in HEK-EM293 cells assessed as calcium influx by FLIPR assay. The settings on record: for Activity: HEK293. In kind it is functional, cell-based.
T1 sequence (O14842 whole entry): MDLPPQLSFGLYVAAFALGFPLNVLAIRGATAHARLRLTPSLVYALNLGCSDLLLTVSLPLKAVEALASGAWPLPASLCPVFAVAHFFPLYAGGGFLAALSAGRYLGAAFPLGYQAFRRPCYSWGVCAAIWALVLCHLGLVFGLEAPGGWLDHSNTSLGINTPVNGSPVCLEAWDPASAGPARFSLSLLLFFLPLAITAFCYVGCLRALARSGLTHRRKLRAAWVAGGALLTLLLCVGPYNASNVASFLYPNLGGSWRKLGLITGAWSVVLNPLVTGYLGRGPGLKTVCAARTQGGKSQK
Test [2] addresses T1, Free fatty acid receptor 1. The test can be described thus: Activity at FFAR1 expressed in HEK-EM293 cells assessed as calcium influx relative to GW-9508 by FLIPR assay. The class given is functional, cell-based. Further details: concentration or dose not given beside the values. The settings on record: HEK293.
The target in test [3] is Free fatty acid receptor 1 (Homo sapiens, UniProt O14842, H86F). The test can be described thus: Activity at FFAR1 H86F mutant expressed in HEK-EM293 cells assessed as calcium influx by FLIPR assay. The class given is functional, cell-based, HEK293. The essentials:
(§1)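 Mutant or wild-type FFAR1 cDNA transiently transfected (lipofectamine LTX/PLUS) into HEK-EM 293 cells. Cells seeded at 60 000/well one day before, then loaded with Calcium4 dye in HEPES (20 mM)-buffered HBSS. Intracellular calcium flux read by FLIPR after agonist addition; EC50 from concentration-response curves.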

Test [4] deals with T1, Free fatty acid receptor 1. Nature of the test: Activity at FFAR1 expressed in HEK-EM293 cells assessed as calcium influx by FLIPR assay. The class given is functional, cell-based, HEK293.
For test [5], the target named is Free fatty acid receptor 1 (Homo sapiens, UniProt O14842, N244A). The test can be described thus: Activity at FFAR1 N244A mutant expressed in HEK-EM293 cells assessed as calcium influx by FLIPR assay. The class given is functional, cell-based, HEK293. The essentials: as §1
Free fatty acid receptor 1 (Homo sapiens, UniProt O14842, N244A), sequence (O14842 whole entry N244A): as the sequence (O14842 whole entry) above, with N244A counted along it
Test [6] deals with Free fatty acid receptor 1 (Homo sapiens, UniProt O14842, L186F). Nature of the test: Activity at FFAR1 L186F mutant expressed in HEK-EM293 cells assessed as calcium influx by FLIPR assay. The class given is functional, cell-based, HEK293. In a few lines: as §1
Free fatty acid receptor 1 (Homo sapiens, UniProt O14842, L186F), sequence (O14842 whole entry L186F): as the sequence (O14842 whole entry) above, with L186F counted along it
Test [7] addresses Free fatty acid receptor 1 (Homo sapiens, UniProt O14842, R183A). Nature of the test: Activity at FFAR1 R183A mutant expressed in HEK-EM293 cells assessed as calcium influx by FLIPR assay. The class given is functional, cell-based, HEK293. The essentials: as §1
The target of test [8] is Free fatty acid receptor 1 (Homo sapiens, UniProt O14842, H137F). The test can be described thus: Activity at FFAR1 H137F mutant expressed in HEK-EM293 cells assessed as calcium influx by FLIPR assay. The class given is functional, cell-based, HEK293. In a few lines: as §1
Free fatty acid receptor 1 (Homo sapiens, UniProt O14842, H137F), sequence (O14842 whole entry H137F): as the sequence (O14842 whole entry) above, with H137F counted along it
Test [9] addresses T1, Free fatty acid receptor 1. The test can be described thus: Antagonist activity at FFAR1 expressed in HEK-EM293 cells assessed as inhibition calcium influx by FLIPR assay. The class given is functional, cell-based, HEK293.
Test [10] is described as follows: Antagonist activity at TRH receptor 1 expressed in HEK-EM293 cells assessed as inhibition of thyrotropin-releasing hormone-stimulated calcium influx at 30 uM by FLIPR assay. The class given is functional. Conditions: HEK293. The essentials: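 HEK-EM 293 cells stably expressing TRH-R1, grown with 200 µg/mL hygromycin and loaded with Calcium4. Pre-incubated with compound, up to 30 µM, then stimulated with TRH. Inhibition of the FLIPR calcium response measured.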

For test [11], the target named is T1, Free fatty acid receptor 1. Nature of the test: Antagonist activity at FFAR1 expressed in HEK-EM293 cells assessed as linoleic acid-stimulated calcium influx after 30 mins by FLIPR assay. In kind it is functional, cell-based. Conditions: HEK293.

Calls of active or inactive are those of the source. No cut-off for these calls is given here.

Free fatty acid receptor 1 (Homo sapiens, UniProt O14842, R183A), sequence (O14842 whole entry R183A): as the sequence (O14842 whole entry) above, with R183A counted along it
Free fatty acid receptor 1 (Homo sapiens, UniProt O14842, H86F), sequence (O14842 whole entry H86F): as the sequence (O14842 whole entry) above, with H86F counted along it

As for `O=C(O)CCCN1C(=O)/C(=C\c2ccc3c(c2)OCO3)SC1=S`, the outcome in [1] was Active.
Still for that read-out and setting: under `O=C(Nc1ccc(OCc2ccccc2)cc1)c1cccc([N+](=O)[O-])c1` stands “inactive”.
As a reminder, the EC50 is the concentration needed to bring the measured effect to its halfway point. As for `O=C(O)CCCN1C(=O)/C(=C\c2ccc(F)cc2)SC1=S`, the EC50 in test [1] was 22.6 µM. In addition, the Activity in test [2] turned out to be 26%.
Consider `O=C(O)CCN1C(=O)/C(=C\c2cccc3ccccc23)SC1=S`, for which the outcome in test [1] was inactive.
`O=C(O)CCCCCN1C(=O)/C(=C\c2cccs2)SC1=S`: the EC50 in test [3] was greater than 10 µM; in [4], 6.6 µM; in test [1], 7.6 µM; in test [5] it was greater than 30 µM; in [6] it was 3.2 µM; in test [7] it was greater than 30 µM. For the same molecule, the EC50 in test [8] was found to be 7.8 µM. For the same molecule, the Activity in test [2] turned out to be 59%.
Regarding `O=C(O)CCCN1C(=O)/C(=C\c2cccs2)SC1=S`, in test [1], the EC50 came out at 19 µM. For the same molecule, the Activity in [2] amounted to 43%.
With `COc1ccc(CNC(=O)/C=C\c2ccc([N+](=O)[O-])cc2)cc1`, in test [1], the outcome was inactive.
In the case of `O=C(O)c1ccc(NC(=O)c2ccc(C(=O)c3ccccc3)cc2)cc1`, the EC50 in test [1] is 16.1 µM. Besides, in [2], the Activity was found to be 56%.
Take `COC(=O)CSc1nnc(SCc2ccccc2)s1`: the EC50 in test [1] was found to be 16.7 µM. The Activity in test [2] is 41%.
For `O=C(O)CSc1nnc(SCc2cccc3ccccc23)s1`, the EC50 in test [3] was no less than 100 µM; in test [4], 1.8 µM; in test [1], 3.6 µM; in [5], no less than 100 µM; in test [6], 0.97 µM; in [7] it was no less than 100 µM. For the same molecule, the EC50 in [8] was determined as 4.3 µM. Also, in test [2], the Activity stood at 100%.
On to `O=C(O)c1cccc(NCc2cccc(OCc3ccccc3)c2)c1`, for which the EC50 in test [1] amounted to 8.2 µM. In [2], the Activity is 52%.
On the same counts, the results for `O=C(O)CCCN1C(=O)/C(=C\c2ccco2)SC1=S` are 16.8 µM and 44%.
In the case of `COc1ccc(CSc2nnc(SCc3ccc(C(=O)O)cc3)s2)cc1`, the EC50 in [1] was found to be 15.1 µM. Besides, in [2], the Activity amounted to 40%.
For the molecule `COc1ccc(CNC(=O)[C@H](C)c2ccc([N+](=O)[O-])cc2)cc1`, in test [1], the outcome was inactive.
By IC50 is commonly meant the concentration at which inhibition is half-maximal. Regarding `O=C(Nc1ccccc1)c1cccc(Oc2ccc([N+](=O)[O-])cc2)c1`, in [9], the IC50 is 5.3 µM.
The inhibition is the change of the read-out against control, counted positive when it falls. As to `O=C(NCc1cccc(Oc2ccccc2)c1)c1ccc([N+](=O)[O-])cc1`, the inhibition at 30 µM in test [10] came to 30%. For the same molecule, the result in test [11] was Active. Further, the IC50 in test [9] worked out at 2.8 µM.
Regarding `O=C(O)CCN1C(=O)/C(=C\c2ccncc2)SC1=S`, in test [1], the outcome was inactive.
Regarding `C=CCOc1ccc(CNc2cccc(C(=O)O)c2)cc1`, the EC50 in test [1] is 14.5 µM. In addition, in [2], the Activity came to 49%.
On the same counts, the results for `O=C(O)c1ccc(NCc2ccc3c(c2)OCO3)cc1` are 24.6 µM and 50%.
On to `O=C(c1ccccc1)c1ccc(NC(=O)c2ccccc2C(=O)O)cc1`, for which the outcome in [1] was inactive.
With `O=C(O)CCN1C(=O)/C(=C\c2c[nH]c3ccccc23)SC1=S`, the outcome in test [1] was inactive.
With `O=C(O)CCCCCN1C(=O)/C(=C\c2cccc3ccccc23)SC1=S`, the EC50 in [1] was found to be 12.2 µM. The Activity in [2] stood at 100%.
